An excerpt weighted towards active compounds, which were near 1.5% of everything screened.
Hck Nef HTS = inhibitors of Nef-activated human Hck kinase, primary screen, biochemical, Z-Lyte FRET, 384-well, Hck-YEEI; Tyrosine-protein kinase HCK (Homo sapiens), P08631; Recombinant Hck-YEEI plus Nef, Z-Lyte FRET kinase assay; inhibition, % at 20 µM; hit rate 0.68% among 220,000; AID 463187, 2010;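 active = Hck-Nef kinase inhibition above about 50%, limit read from the data; inactive = inhibition below that limit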;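 also: 0% = DMSO with Hck plus Nef and 100% = Hck alone without Nef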
Target sequence (P08631 whole entry, looked up): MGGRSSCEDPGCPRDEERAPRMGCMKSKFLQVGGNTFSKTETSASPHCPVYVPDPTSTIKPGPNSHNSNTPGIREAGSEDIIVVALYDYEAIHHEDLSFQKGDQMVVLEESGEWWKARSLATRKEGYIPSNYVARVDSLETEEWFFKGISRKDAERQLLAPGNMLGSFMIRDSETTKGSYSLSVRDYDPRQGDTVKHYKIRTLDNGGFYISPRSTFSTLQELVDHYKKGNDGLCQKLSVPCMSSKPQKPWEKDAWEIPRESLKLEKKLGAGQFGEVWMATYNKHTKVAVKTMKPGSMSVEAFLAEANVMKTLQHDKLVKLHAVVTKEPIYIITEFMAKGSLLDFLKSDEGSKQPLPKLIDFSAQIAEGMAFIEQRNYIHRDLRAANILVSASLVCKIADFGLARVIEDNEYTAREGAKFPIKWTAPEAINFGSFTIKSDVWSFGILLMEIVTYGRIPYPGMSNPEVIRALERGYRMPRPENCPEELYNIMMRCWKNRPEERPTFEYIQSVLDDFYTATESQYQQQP
RanGTP-Imp inh = inhibitors of RanGTP-importin-beta interaction, primary screen, biochemical, FRET, CFP-Ran, YFP-importin-beta, homogeneous; Ran GTPase (GTP-bound) - importin-beta complex; cell-free CFP-Ran/YFP-importin-beta FRET ratio; inhibition, % (test concentration not listed); hit rate 1.1% among 300,000;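 active = more than half of the replicate wells show a fall in the fluorescence ratio signal beyond about 16%, limit read from the data, passing the limit was not always enough; inconclusive = exactly half of the replicate wells pass the set limit; inactive = fewer than half of replicates pass the limit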;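 also: 0% = DMSO wells and 100% = Ran loaded with GDP instead of GTP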
Runt-SMMHC FRET = inhibitors of RUNX1 Runt–CBFb-SMMHC binding, primary screen, biochemical, FRET, Cerulean-Runt, Venus-CBFb-SMMHC, uHTS | AID 1434, 2008 | hit rate 0.74% among 220,000 | inhibition, % at 20 µM | Runt-related transcription factor 1 (Homo sapiens) + Core-binding factor subunit beta … | Cerulean-Runt/Venus-CBFb-SMMHC FRET ratio 530/480, 1 h;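 active = mean inhibition across duplicate retests at 20 µM reaching about 50%, limit read from the data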;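 also: 0% = DMSO wells and 100% = wells with excess untagged CBFb-SMMHC; inhibitors lower the FRET ratio by blocking Runt binding to CBFb-SMMHC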
Runt-CBFb FRET = inhibitors of RUNX1 Runt–CBFb binding, primary screen, biochemical, FRET, Cerulean-Runt, Venus-CBFb, uHTS; Cerulean-Runt/Venus-CBFb FRET ratio 530/480, 1 h; Runt-related transcription factor 1 (Homo sapiens) + Core-binding factor subunit beta …; hit rate 0.46% among 220,000; inhibition, % at 20 µM;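 active = inhibition over about 50% at 20 µM in the single-dose screen, limit read from the data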;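 also: 0% = DMSO wells and 100% = excess unlabeled CBFb competitor control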
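Reagent – Venus-CBFb binding partner, 100 nM · Assay system – Cerulean-tagged RUNX1 Runt domain (FRET donor) fusion protein · Input – 100 nM per protein · Incubation – two 1 h room-temperature incubations shielded from light · Measured by – FRET fluorescence · Medium – Tris buffer pH 7.5 with salts and BSA · Benchmarks – unlabeled CBFb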
CaV13 FRET inh = Disruptors of the CACNA1D IQ motif to Ca2+-dependent inactivation inhibitor domain association, primary screening, Förster resonance energy transfer in intact living …; HEK cells, CFP/YFP FRET ICDI-IQ, plate reader, 10 min; percent FRET-ratio fall versus neutral wells; inhibition, % at 12.3 µM; AID 743397; hit rate 0.098% among 340,000;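 active = mean replicate inhibition of at least 30% and at least 1% of replicates passing that level; inconclusive = only one of the two criteria is met; inactive = neither criterion is met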;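 also: 0% = median of the neutral control wells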
* marks the source's active call; other numbers are inactive results; ? = inconclusive; . = no result given; + = active, no number.

SMILES | Hck Nef HTS | RanGTP-Imp inh | Runt-SMMHC FRET | Runt-CBFb FRET | CaV13 FRET inh
OCC[C@@H]1C[C@@H](O)[C@H](O)[C@@]2(CCCCO2)O1 | . | 8.6 | . | . | -9.2
Cc1ccc(-c2cc(-c3ccc(Cl)cc3)c(C#N)c(N)n2)o1 | 16.1 | 15.8* | 32.8 | 34.0 | -12.0
CCCC12CN3CC(C)(CN(C1)C3c1ccc([N+](=O)[O-])o1)C2=O (centres undefined) | 2.2 | -2.5 | -4.6 | -0.3 | -8.1
COc1cc([C@@H]2[C@H]3CNCC=C3C(C#N)=C(N)C2(C#N)C#N)ccc1OC(C)C | 16.9 | 62.7* | 52.0 | 6.9 | -5.8
COC(=O)/C(C#N)=C/c1c(Oc2cc(C)cc(C)c2)nc2c(C)cccn2c1=O | -0.9 | 7.3 | -244.7 | -64.2 | -4.2
Cc1cccn2c(=O)c3cc(C(=O)NCC4CCCO4)c(=N)n(Cc4cccnc4)c3nc12 (centres undefined) | 118.5* | . | 57.4* | 17.9 | 0.9
Cc1nn(C)c2c1NC(=O)CS2 | . | . | . | . | -4.9
COc1cccc(-c2ccc(NC(=O)C3CCCN(Cc4ccco4)C3)cc2)c1 (centres undefined) | . | -0.7 | . | . | -1.4
COc1ccc([N+](=O)[O-])cc1NC(=O)c1ccc(Br)s1 | 78.7* | -0.2 | 4.7 | 2.3 | -18.9
CC(=O)Nc1ccc2cc3ccc(NC(C)=O)cc3nc2c1 | -31.0 | 37.2* | . | 15.3 | -9.2
CCOC(=O)/C(C#N)=C1/C=CN(c2ccccc2)C=N1 | -1.1 | 2.2 | 2.4 | -0.9 | -0.9
COc1cc(C2C(C#N)=C(N)Oc3cc(O)ccc32)cc2c1OCO2 (centres undefined) | -4.6 | 41.5* | 41.0 | 11.1 | .
COc1ccc(C2=CC(c3c(C)nn(-c4ccccc4)c3Cl)n3nnnc3N2)cc1OC (centres undefined) | 2.2 | . | 86.1* | 30.7 | .
Cc1c2c(n3c(nc4ccccc43)c1C#N)N(CCN1CCOCC1)CC2 | 75.5* | 111.5* | . | . | +
COc1cc(/C=C2\SC(=O)N(CC(=O)Nc3ccccc3F)C2=O)cc(Cl)c1O | . | -8.5 | . | . | -16.1
COc1ccc(N2CCN(c3nc4c(C)cccn4c(=O)c3/C=C(\C#N)C(N)=O)CC2)cc1 | . | ? | . | . | -18.1
Cc1ccccc1-n1c(O)c(/C=C/C=Nc2ccccc2)c(=O)[nH]c1=O | 2.8 | 20.2* | 76.2* | 28.7 | -4.5
Cn1c(=O)c2cc(S(=O)(=O)NCCC(=O)NCc3ccccc3Cl)ccc2n(C)c1=O | 1.9 | -1.9 | -1.6 | 137.5* | -10.0
N=c1c(C(=O)NCC2CCCO2)cc2c(=O)n3ccccc3nc2n1Cc1cccnc1 (centres undefined) | 128.2* | 182.1* | 57.4* | 17.9 | .
CC1(C)CC(=O)C2=C(C1)Nc1ccccc1NC2 | 24.7 | -10.0 | 87.2* | -27.8 | -243.7
Cc1cccc2c1-c1sc(C(=O)Nc3nccs3)cc1CO2 | 11.1 | 22.3* | 24.7 | -20.4 | -4.9
O=C(COC(=O)CN1C(=O)C2CCCCC2C1=O)NNC(=O)c1ccc(Cl)cc1 (centres undefined) | . | 0.9 | . | . | -4.2
COc1ccc(NC(=O)c2cc3ccccc3oc2=O)c(OC)c1 | . | ? | . | . | -4.7
CC1=NOC(=O)/C1=C/c1ccc(-c2ccc(Cl)cc2)o1 | 1.5 | . | 49.9 | 31.4 | .
Cc1ccsc1C1NC(=O)c2c(sc3c2CCCC3)N1 (centres undefined) | 5.6 | 5.2 | 15.7 | 10.7 | .
SMILES | Hck Nef HTS | RanGTP-Imp inh | Runt-SMMHC FRET | Runt-CBFb FRET | CaV13 FRET inh
CN1/C(=C/C=C(/C#N)C(N)=O)C(C)(C)c2ccccc21 | 2.3 | 115.2* | -14.1 | 60.7* | .
Cc1c(O)ccc2c(CC(=O)N[C@@H](Cc3c[nH]c4ccccc34)C(=O)O)cc(=O)oc12 | . | 20.7* | . | . | -2.6
Cc1cccc2sc(NNC(=O)c3ccc(S(=O)(=O)N4CCCC(C)C4)cc3)nc12 (centres undefined) | -2.7 | 0.1 | 21.8 | 40.2 | 42.7*
COc1ccc2c(c1OC)C(=O)N(c1ccc(C)c(C)c1)C2=O | -11.0 | 74.9* | -10.2 | -1.2 | -4.5
C=C(C)CSc1cc(C)c(C#N)c2nc3ccccc3n12 | 7.5 | 56.0* | 37.2 | 12.3 | -8.3
N#Cc1c(N)nc2c3c(sc(=N)c2c1N)NC(=O)CC3c1c(F)cccc1Cl (centres undefined) | 12.9 | 84.8* | 8.7 | 8.5 | -3.8
CCOc1cc(C(=O)N(CC)CC(=O)Nc2c(F)cccc2F)ccc1OCC(=O)N1CCCCC1 | . | 4.7 | . | . | -5.5
O=C(NC1CCN(S(=O)(=O)c2ccc(F)cc2)CC1)c1cccnc1 | . | -3.4 | . | . | -7.2
O=C(NCc1cccs1)C1Cc2c(-c3ccc(Cl)cc3)ccnc2O1 (centres undefined) | . | . | . | . | -5.7
C=CCNC(=O)/C(C#N)=C/c1c(N2CCN(c3ccc(OC)cc3)CC2)nc2c(C)cccn2c1=O | . | ? | . | . | -11.8
CCCCC1OC23CCCCC2C(C#N)(C(=N)O3)C1(C#N)C#N (centres undefined) | 1.2 | 23.5* | 32.2 | 19.1 | -6.8
COc1cc([N+](=O)[O-])ccc1N/C=C/C(=O)c1cccs1 | 2.7 | 26.5* | -6.4 | -48.3 | -11.0
O=c1nc(-c2ccccc2)c2ccccc2[nH]1 | 5.1 | -3.8 | 0.2 | 1.1 | .
COc1cccc(C(=O)NCCCNc2nc3cc(C)cc(C)c3cc2C#N)c1 | . | . | . | . | -6.8
CC(C)OC(=O)CSc1nnc2n1C(C)(C)Cc1ccccc1-2 | 1.2 | -2.6 | 131.7* | 121.0* | -5.3
COc1ccc(N(CC(=O)N2CCOCC2)S(C)(=O)=O)cc1Cl | . | ? | . | . | -6.7
O=C(O)CN1C(=O)C2C3CC(C2C1=O)C1C(c2ccc(Cl)cc2)c2sc(=O)[nH]c2SC31 (centres undefined) | 22.5 | 73.3* | 27.2 | 41.9 | -5.3
Cc1ccc(-n2c(O)c(/C=C3/C(c4ccccc4)=Nc4ccccc43)c(=O)[nH]c2=O)cc1 | 1.9 | 0.7 | -25.3 | -5.9 | -5.0
O=C(CN1CCN(C(=O)C2CCCO2)CC1)Nc1ccc(Br)cc1 (centres undefined) | . | -4.4 | . | . | -2.4
COc1ccc(-c2oc3ccccc3c2C#CC(C)(C)O)cc1 | . | . | . | . | -10.2
CCCCC1OC23CCCCC2C(C#N)(C#N)C1(C#N)C(=N)O3 (centres undefined) | 2.8 | 52.6* | 81.1 | 24.1 | -6.0
CC(C)CN(Cc1c(O)ccc2c3c(c(=O)oc12)CCC3)CC(C)C | 48.8 | 1.3 | 99.7* | 39.1 | -6.5
